Assays:
Type in all cases: cell-based
BRD4 = BRD4 (Homo sapiens, UniProt O60885); test: BRD4 protein level by immunoblot in BL cell lines
BL cell lines [1] = test: Proliferation by CellTiter-Glo assay in BL cell lines; settings: 72 hours; for Effect on proliferation: BL cell lines, CTG assay
Method in brief: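 Burkitt lymphoma cells were seeded at 50000 per 100 µl in 96-well plates and given increasing concentrations of test compound. After 72 hours, CellTiter-Glo reagent was added and luminescence was read. Relative growth was calculated against DMSO-treated control cells.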

c-MYC = c-MYC protein level by immunoblot in BL cell lines; settings: for c-MYC level upon withdrawal of compound from culture media: 1.0 µM for 24 hours, then removal, Namalwa and Ramos cells; for Time for c-MYC to recover to control level after compound removal: Namalwa cells, 24 hrs treatment (1.0 µM), three washes; for c-MYC level suppression: overnight treatment with increasing doses, BL cells, immunoblot
SLC19A1 = SLC19A1 expression by RT-qPCR in Namalwa cells; settings: for Time for SLC19A1 to recover to control treatment level post compound removal: 24 hours treatment (1.0 µM), qPCR
BL cell lines [2] = test: Caspase-Glo 3/7 apoptosis induction assay in BL cell lines; settings: 24 hour treatment, four BL cell lines; ARV-825 0.1 µM, JQ1 1.0 µM, OTX015 1.0 µM
Method in brief: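 Four Burkitt lymphoma lines (Namalwa, Ramos, CA-46, DAUDI; from ATCC, maintained as instructed) were exposed for 24 hours to test compounds at 0.1 or 1.0 µM. Puromycin served as the apoptosis-induction positive control. Caspase 3/7 activity was read by luminescent Caspase-Glo 3/7 assay following the manufacturer's protocol.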

Ramos cells = test: PARP cleavage by immunoblot; settings: 48 hours, 0.1 µM
BRD2 = BRD2 protein degradation by immunoblot; settings: Supp Figure 3
BRD3 = BRD3 protein degradation by immunoblot; settings: Supp Figure 3

| SMILES | Effect on BRD4 protein level (BRD4) | Effect on proliferation (BL cell lines [1]) | c-MYC level upon withdrawal of compound from culture media (c-MYC) | Time for c-MYC to recover to control level after compound removal (c-MYC) [h] | c-MYC level suppression (c-MYC) | Time for SLC19A1 to recover to control treatment level post compound removal (SLC19A1) [h] | Caspases 3/7 activity (BL cell lines [2]) | SLC19A1 suppression (SLC19A1; compared with JQ1 and OTX015) | Proliferation suppression in presence of excessive pomalidomide (BL cell lines [1]; ARV-825 0.01 or 0.1 µM with pomalidomide 1.0 or 10.0 µM) | Apoptosis (PARP cleavage) (Ramos cells) | BRD2 degradation (BRD2) | BRD3 degradation (BRD3) |
| --- | --- | --- | --- | --- | --- | --- | --- | --- | --- | --- | --- | --- |
| Nc1cccc2c1C(=O)N(C1CCC(=O)NC1=O)C2=O (centres unmarked) [pomalidomide] | no impact on BRD4 protein levels | didn’t show any significant effects |  |  |  |  |  |  |  |  |  |  |
| Cc1sc2c(c1C)C(c1ccc(Cl)cc1)=N[C@@H](CC(=O)OC(C)(C)C)c1nnc(C)n1-2 [JQ1] |  |  | rapidly restored to normal | 4 | unable to suppress c-MYC levels fully | 6 | not with high dose of JQ1 and OTX015 |  |  |  |  |  |
| Cc1sc2c(c1C)C(c1ccc(Cl)cc1)=N[C@@H](CC(=O)Nc1ccc(OCCOCCOCCOCCNc3cccc4c3C(=O)N(C3CCC(=O)NC3=O)C4=O)cc1)c1nnc(C)n1-2 (some centres unmarked) [ARV-825] |  | more pronounced suppression of proliferation than both JQ1 and OTX015 |  |  | more pronounced downregulation of c-MYC |  | increased caspases 3/7 activity | suppressed more substantially | rescued the proliferation suppression effect | significant apoptosis | can be degraded | can be degraded |
| Cc1sc2c(c1C)C(c1ccc(Cl)cc1)=N[C@@H](CC(=O)Nc1ccc(O)cc1)c1nnc(C)n1-2 [OTX015] |  |  | rapidly restored to normal | 4 | unable to suppress c-MYC levels fully | 6 | not with high dose of JQ1 and OTX015 |  |  |  |  |  |

Reference: article PMC4475452 (Chemistry & biology, 2015)
